Experimental data from ChEMBL document CHEMBL3616436, “Synthesis, cytotoxicity and antimicrobial activity of thiourea derivatives incorporating 3-(trifluoromethyl)phenyl moiety” (Eur J Med Chem, 2015).
Converted amounts (≈) assume the structure as drawn. The source made the active and inactive calls. The calls are words filed in the database; no cut-off is given here.

Legend:
Staphylococcus aureus [1] = assay: Antimicrobial activity against Staphylococcus aureus ATCC 6538 after 18 hrs by twofold serial microdilution method; type: functional; details: ATCC 6538, 18 h
Enterococcus faecalis = assay: Antimicrobial activity against Enterococcus faecalis ATCC 29212 at 400 ug after 18 hrs by disc-diffusion method; type: functional; details: for zone of inhibition at 400 µg/disc: ATCC 29212, 18 h, read-out: IZ
Procedure, shortened: (§1)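 Disc diffusion on Mueller-Hinton II agar per CLSI; 9 mm paper discs loaded with 400 µg compound from DMSO solution, dried, placed on agar; growth inhibition zone diameter read after 18 h at 35°C.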

Staphylococcus aureus [2] = assay: Antimicrobial activity against hospital methicillin-resistant Staphylococcus aureus 81/05 after 18 hrs by twofold serial microdilution method; type: functional; details: 81/05, 18 h
Procedure, shortened: (§2)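 Twofold serial microdilution in Mueller-Hinton broth. Compound stock was made in DMSO and diluted in sterile water. Tested range was 0.125–512 µg/mL. Final inoculum was 10^5 CFU/mL. Plates were incubated 18 h at 35 °C. MIC is the lowest concentration preventing visible growth.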

[3] = system: Staphylococcus epidermidis; assay: Antimicrobial activity against hospital methicillin-resistant Staphylococcus epidermidis 23/04 after 18 hrs by twofold serial microdilution method; type: functional; details: 23/04, 18 h; procedure, shortened: as §2
Staphylococcus aureus [4] = assay: Antimicrobial activity against Staphylococcus aureus NCTC 4163 after 18 hrs by twofold serial microdilution method; type: functional; details: NCTC 4163, 18 h
Staphylococcus aureus [5] = assay: Antimicrobial activity against hospital methicillin-resistant Staphylococcus aureus 79/05 after 18 hrs by twofold serial microdilution method; type: functional; details: 79/05, 18 h; procedure, shortened: as §2
Staphylococcus aureus [6] = assay: Antimicrobial activity against Staphylococcus aureus ATCC 25923 after 18 hrs by twofold serial microdilution method; type: functional; details: ATCC 25923, 18 h
Staphylococcus aureus [7] = assay: Antimicrobial activity against hospital methicillin-resistant Staphylococcus aureus 573/11 after 18 hrs by twofold serial microdilution method; type: functional; details: 573/11, 18 h; procedure, shortened: as §2
Bacillus subtilis = assay: Antimicrobial activity against Bacillus subtilis ATCC 6633 at 400 ug after 18 hrs by disc-diffusion method; type: functional; details: ATCC 6633, 18 h, read-out: IZ; procedure, shortened: as §1
[8] = system: Staphylococcus epidermidis; assay: Antimicrobial activity against hospital methicillin-resistant Staphylococcus epidermidis 62/04 after 18 hrs by twofold serial microdilution method; type: functional; details: 62/04, 18 h; procedure, shortened: as §2
[9] = system: Staphylococcus epidermidis; assay: Antimicrobial activity against hospital methicillin-resistant Staphylococcus epidermidis 76/04 after 18 hrs by twofold serial microdilution method; type: functional; details: 76/04, 18 h; procedure, shortened: as §2
Staphylococcus aureus [10] = assay: Antimicrobial activity against Staphylococcus aureus ATCC 6538 at 400 ug after 18 hrs by disc-diffusion method; type: functional; details: ATCC 6538, 18 h, read-out: IZ; procedure, shortened: as §1
Staphylococcus aureus [11] = assay: Antimicrobial activity against hospital methicillin-resistant Staphylococcus aureus 53/05 after 18 hrs by twofold serial microdilution method; type: functional; details: 53/05, 18 h; procedure, shortened: as §2
[12] = system: Staphylococcus epidermidis; assay: Antimicrobial activity against Staphylococcus epidermidis ATCC 35984 at 400 ug after 18 hrs by disc-diffusion method; type: functional; details: ATCC 35984, 18 h, read-out: IZ; procedure, shortened: as §1
Staphylococcus aureus [13] = assay: Antimicrobial activity against hospital methicillin-resistant Staphylococcus aureus 57/05 after 18 hrs by twofold serial microdilution method; type: functional; details: 57/05, 18 h; procedure, shortened: as §2
[14] = system: Staphylococcus epidermidis; assay: Antimicrobial activity against hospital methicillin-resistant Staphylococcus epidermidis 16/04 after 18 hrs by twofold serial microdilution method; type: functional; details: 16/04, 18 h; procedure, shortened: as §2
[15] = system: Staphylococcus epidermidis; assay: Antimicrobial activity against Staphylococcus epidermidis ATCC 35984 after 18 hrs by twofold serial microdilution method; type: functional; details: ATCC 35984, 18 h
[16] = system: Staphylococcus epidermidis; assay: Antimicrobial activity against hospital methicillin-resistant Staphylococcus epidermidis 151/04 after 18 hrs by twofold serial microdilution method; type: functional; details: 151/04, 18 h; procedure, shortened: as §2
[17] = system: Mycobacterium tuberculosis; assay: Antimycobacterial activity against drug-sensitive Mycobacterium tuberculosis Spec. 192; type: functional
Procedure, shortened: (§3)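 Classical test-tube successive-dilution method in Youmans' modification of Proskauer and Beck liquid medium with 10% bovine serum. Inoculum came from 14-day cultures. DMSO stock was 10 mg/mL, diluted geometrically in medium. Tubes were incubated at 37 °C. Concentrations tested were 3.1, 6.2, 12.5, 25, 50 and 100 µg/ml. MIC is the minimum concentration inhibiting growth relative to compound-free tubes.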

[18] = system: Staphylococcus epidermidis; assay: Ratio of ciprofloxacin MIC to compound MIC for hospital methicillin-resistant Staphylococcus epidermidis 23/04 after 18 hrs by twofold serial microdilution method; type: functional
Procedure, shortened: (§4)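 Ratio of MICs for ciprofloxacin and test agent, each from twofold serial broth microdilution in Mueller-Hinton broth following CLSI guidelines. DMSO stock was diluted in sterile water to 0.125–512 µg/mL, with a final inoculum of 10^5 CFU/mL.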

[19] = system: Vesicular stomatitis virus; assay: Antiviral activity against Vesicular stomatitis virus ATCC VR 1540 infected in African green monkey Vero 76 cells assessed as reduction of virus-plaque formation after 2 days by crystal violet staining; type: functional, organism-based; details: ATCC VR 1540, Vero, 48 h
Staphylococcus aureus [20] = assay: Ratio of ciprofloxacin MIC to compound MIC for hospital methicillin-resistant Staphylococcus aureus 80/05 after 18 hrs by twofold serial microdilution method; type: functional; procedure, shortened: as §4
Staphylococcus aureus [21] = assay: Ratio of ciprofloxacin MIC to compound MIC for hospital methicillin-resistant Staphylococcus aureus 53/05 after 18 hrs by twofold serial microdilution method; type: functional; procedure, shortened: as §4
Yellow fever virus = assay: Antiviral activity against Yellow fever virus 17D infected in BHK cells assessed as protection against virus-induced cytopathogenicity after 3 to 4 days by MTT assay; type: functional, cell-based
Staphylococcus aureus [22] = assay: Antimicrobial activity against hospital methicillin-resistant Staphylococcus aureus 80/05 after 18 hrs by twofold serial microdilution method; type: functional; details: 80/05, 18 h; procedure, shortened: as §2
Coxsackievirus B5 = assay: Antiviral activity against Human coxsackievirus B5 ATCC VR-29 infected in African green monkey Vero 76 cells assessed as reduction of virus-plaque formation after 3 days by crystal violet staining; type: functional, organism-based; details: Enterovirus B, ATCC VR-29, Vero, 72 h
Procedure, shortened: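 Plaque reduction: Vero-76 at 2x10^5 cells/well grown to confluent monolayers, infected 2 h at 50–100 PFU/well; after removing unadsorbed virus, overlay of D-MEM, 1% inactivated FBS, 0.75% methylcellulose with or without serial compound dilutions; 3 days at 37°C, fixed and stained with crystal violet in 50% ethanol, plaques counted; EC50 by linear regression.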

[23] = system: Staphylococcus epidermidis; assay: Ratio of ciprofloxacin MIC to compound MIC for hospital methicillin-resistant Staphylococcus epidermidis 31/04 after 18 hrs by twofold serial microdilution method; type: functional; procedure, shortened: as §4
[24] = system: Staphylococcus epidermidis; assay: Ratio of ciprofloxacin MIC to compound MIC for hospital methicillin-resistant Staphylococcus epidermidis […]/[…] after 18 hrs by twofold serial microdilution method; type: functional, 16/04
[25] = system: Mycobacterium tuberculosis; assay: Antimycobacterial activity against Mycobacterium tuberculosis H37Rv ATCC 25618; type: functional; procedure, shortened: as §3
[26] = system: Human immunodeficiency virus 1; assay: Antiviral activity against HIV1 3B infected in human MT4 cells assessed as protection against virus-induced cytopathogenicity by MTT assay; type: functional, organism-based; details: Human immunodeficiency virus 1, 3B
[27] = Cytotoxicity against African green monkey Vero 76 cells assessed as cell viability after 48 to 96 hrs by crystal violet staining; type: cell-based; details: chlorocebus sabaeus
[28] = Cytotoxicity against bovine MDBK cells assessed as cell viability after 48 to 96 hrs by MTT assay; type: cell-based, Bos taurus; details: cattle
[29] = Cytotoxicity against BHK cells assessed as cell viability after 48 to 96 hrs by MTT assay; type: cell-based, Mesocricetus auratus; details: hamster

Compound	MIC (Staphylococcus aureus [1]) [µg/mL]	zone of inhibition at 400 µg/disc (Enterococcus faecalis) [mm]	MIC (Staphylococcus aureus [2]) [µg/mL]	MIC [3] [µg/mL]	MIC (Staphylococcus aureus [4]) [µg/mL]	MIC (Staphylococcus aureus [5]) [µg/mL]	MIC (Staphylococcus aureus [6]) [µg/mL]	MIC (Staphylococcus aureus [7]) [µg/mL]	zone of inhibition at 400 µg/disc (Bacillus subtilis) [mm]	MIC [8] [µg/mL]	MIC [9] [µg/mL]	zone of inhibition at 400 µg/disc (Staphylococcus aureus [10]) [mm]	MIC (Staphylococcus aureus [11]) [µg/mL]	zone of inhibition at 400 µg/disc [12] [mm]	MIC (Staphylococcus aureus [13]) [µg/mL]	MIC [14] [µg/mL]	MIC [15] [µg/mL]	MIC [16] [µg/mL]	MIC [17] [µg/mL]	Ratio [18]	further results
O=C(O)c1cn(C2CC2)c2cc(N3CCNCC3)c(F)cc2c1=O [CIPROFLOXACIN]	0.25 (≈ 0.754 µM)	15	8 (≈ 24.1 µM)	2 (≈ 6.04 µM)	0.25 (≈ 0.754 µM)	64 (≈ 193 µM)	0.5 (≈ 1.51 µM)	64 (≈ 193 µM)	40	0.125 (≈ 0.377 µM)	0.125 (≈ 0.377 µM)	28	64 (≈ 193 µM)	32	128 (≈ 386 µM)	32 (≈ 96.6 µM)	0.25 (≈ 0.754 µM)	4 (≈ 12.1 µM)	–	–	–
FC(F)(F)c1cccc(NC(S)=Nc2ccc(Cl)c(Cl)c2)c1	0.5 (≈ 1.37 µM)	12	1 (≈ 2.74 µM)	1 (≈ 2.74 µM)	0.5 (≈ 1.37 µM)	2 (≈ 5.48 µM)	0.5 (≈ 1.37 µM)	1 (≈ 2.74 µM)	11	1 (≈ 2.74 µM)	1 (≈ 2.74 µM)	14	2 (≈ 5.48 µM)	13	2 (≈ 5.48 µM)	2 (≈ 5.48 µM)	1 (≈ 2.74 µM)	1 (≈ 2.74 µM)	100 (≈ 274 µM)	128	EC50 [19]: > 16 µM; Ratio (Staphylococcus aureus [20]): 128; Ratio (Staphylococcus aureus [21]): 128; EC50 (Yellow fever virus): > 9.5 µM; MIC (Staphylococcus aureus [22]): 2 µg/mL (≈ 5.48 µM); EC50 (Coxsackievirus B5): > 16 µM; Ratio [23]: 128; Ratio [24]: 128; MIC [25]: 50 µg/mL (≈ 137 µM); EC50 [26]: > 9 µM
FC(F)(F)c1cccc(NC(S)=NCc2ccccc2)c1	8 (≈ 25.8 µM)	–	8 (≈ 25.8 µM)	16 (≈ 51.6 µM)	16 (≈ 51.6 µM)	16 (≈ 51.6 µM)	16 (≈ 51.6 µM)	16 (≈ 51.6 µM)	16	16 (≈ 51.6 µM)	8 (≈ 25.8 µM)	15	8 (≈ 25.8 µM)	13	8 (≈ 25.8 µM)	16 (≈ 51.6 µM)	16 (≈ 51.6 µM)	16 (≈ 51.6 µM)	25 (≈ 80.6 µM)	128	CC50 [27]: 35 µM; inhibition zone (IZ) (Enterococcus faecalis): inactive; EC50 [19]: > 35 µM; Ratio (Staphylococcus aureus [20]): 128; Ratio (Staphylococcus aureus [21]): 128; EC50 (Yellow fever virus): > 45 µM; MIC (Staphylococcus aureus [22]): 16 µg/mL (≈ 51.6 µM); EC50 (Coxsackievirus B5): > 35 µM; CC50 [28]: 40 µM; Ratio [23]: 128; Ratio [24]: 128; MIC [25]: 25 µg/mL (≈ 80.6 µM); EC50 [26]: > 45 µM; CC50 [29]: 45 µM
